# Published values collected from several papers.
# Compare with care: the assays were run in different laboratories.
# Organism: Klebsiella pneumoniae
SMILES,assay,system,conditions,endpoint,result
Cc1c(NN=C2SC(C(C#N)=Cc3ccccc3)=NC2=O)c(=O)n(-c2ccccc2)n1C,"microbial growth, well diffusion",,100000 µg/mL,inhibition zone,14 mm
CCn1cc(C(=O)O)c(=O)c2cc(F)c(N3CCNCC3)cc21,"microbial killing, broth dilution",ATCC43816,,MBC,2 µM
Cc1c(CN(C)C(=O)/C=C/c2cnc3c(c2)CC(CCN)C(=O)N3)oc2ccccc12.Cl (stereo not shown),"microbial growth, broth dilution",BAA2472,,MIC,16 µg/mL
Cc1c(NC(=O)CC2=NC(=O)CS2)c(=O)n(-c2ccccc2)n1C,"microbial growth, well diffusion",,100000 µg/mL,inhibition zone,25 mm
C[C@H]1[C@H](NC(=O)/C(=N\OC(C)(C)C(=O)O)c2csc(N)n2)C(=O)N1S(=O)(=O)O,"microbial growth, broth dilution",ATCC700603,,MIC,0.63 µM
Cc1ccc(C(C)C)cc1OS(=O)(=O)c1ccc([N+](=O)[O-])cc1,"microbial growth, broth dilution",ATCC700603,,IC50,463 µg/mL
CC(=O)NC[C@H]1CN(c2ccc(N3CCOCC3)c(F)c2)C(=O)O1,"microbial growth, broth dilution",ATCC700603,,MIC,1280 µM
N#CC(=Cc1ccccc1O)C1=NC(=O)C(=Cc2cn(-c3ccccc3)nc2-c2ccccc2)S1,"microbial killing, broth dilution",,,MBC,0.5 µg/mL
Cc1ccc(C(C)C)cc1OCc1cn(-c2ccc([N+](=O)[O-])cc2)nn1,"microbial growth, broth dilution",ATCC700603,,IC50,122 µg/mL
O=C(N[C@H](CO)[C@H](O)c1ccc([N+](=O)[O-])cc1)C(Cl)Cl,"microbial growth, broth dilution",ATCC700603,,MIC,80 µM
Cc1ccc(C(C)C)cc1O,"microbial growth, broth dilution",ATCC700603,,IC50,61.9 µg/mL
CCOC(=O)C=c1[nH]c(=O)c(=Cc2cn(-c3ccccc3)nc2-c2ccccc2)s1,"microbial growth, well diffusion",,100000 µg/mL,inhibition zone,14 mm
Cc1ccc(C(C)C)cc1OCc1cn(-c2ccc(Cl)cc2)nn1,"microbial growth, broth dilution",ATCC700603,,IC50,206 µg/mL
CC[C@H]1OC(=O)[C@H](C)[C@@H](O[C@H]2C[C@@](C)(OC)[C@@H](O)[C@H](C)O2)[C@H](C)[C@@H](O[C@@H]2O[C@H](C)C[C@H](N(C)C)[C@H]2O)[C@](C)(OC)C[C@@H](C)C(=O)[C@H](C)[C@@H](O)[C@]1(C)O,"microbial growth, broth dilution",ATCC700603,,MIC,80 µM
Cc1c(NN=C2SC(C(C#N)=Cc3ccc(Cl)cc3)=NC2=O)c(=O)n(-c2ccccc2)n1C,"microbial growth, well diffusion",,100000 µg/mL,inhibition zone,16 mm
Cc1ccc(S(=O)(=O)Oc2cc(C(C)C)ccc2C)cc1,"microbial growth, broth dilution",ATCC700603,,IC50,279 µg/mL
